Measurements reported in ChEMBL document CHEMBL1806352, “Discovery of imidazo[1,2-b]pyridazines as IKKβ inhibitors. Part 3: exploration of effective compounds in arthritis models” (Bioorg Med Chem Lett, 2011).

What was measured:
[1] = Plasma concentration in BALB/c mouse at 30 mg/kg, po after 90 mins; type: ADME, organism-based; set-up: dose 30 mg/kg, route oral
[2] = Octanol-phosphate buffered saline distribution coefficient, log D of the compound at pH 7.4; type: physicochemical
Procedure, shortened: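 PBS pH 7.4 and 1-octanol were mutually pre-saturated for over 12 h. Compound (200 µM) was dissolved in one phase, an equal volume of the other phase was added, and the mixture was shaken 30 min at room temperature. Both phases were assayed by HPLC or LC/MS. Log D7.4 was calculated as log of the octanol/PBS peak area ratio.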

[3] = Permeability of the compound at pH 7.4 by PAMPA method; type: ADME; settings: read-out: permeability
Procedure, shortened: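 PAMPA was run with the donor filter coated with a phospholipid solution and the acceptor plate filled with acceptor buffer pH 7.4. Plates were incubated 4 h at 25 °C. Compound in both plates was quantified spectrometrically, and effective permeability Pe7.4 was calculated.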

[4] = Apparent permeability across MDCK cells at 10 uM after 1 hr by LC/MS/MS analysis; type: ADME, cell-based, Canis lupus familiaris; settings: dog
Procedure, shortened: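 MDCK cells were grown 6 days on transwells to form monolayers. Compound (10 µM in transport buffer, pH 6.0) was added apically. The basolateral side held buffer at pH 7.4 with 4% BSA, and metoprolol served as positive control. After 1 h at 37 °C, basolateral concentration was measured by LC/MS/MS. Papp was calculated from flux over 3600 s across a 0.33 cm² filter.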

[5] = AUC (0 to 24 hrs) in BALB/c mouse at 30 mg/kg, po; type: ADME, organism-based; set-up: time < 24 hr, dose 30 mg/kg, route oral; settings: plasma
Procedure, shortened: (§1)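 Fed female BALB/c mice (7 weeks old, n = 3) received a single oral dose of 30 mg/kg suspended in 0.5% (w/v) methyl cellulose. Blood was drawn at 0.5, 1, 2, 4, 8 and 24 h, and plasma was stored at −20 °C. Drug was quantified by LC/MS/MS, and parameters were derived by non-compartmental analysis.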

[6] = Mean residence time in BALB/c mouse at 30 mg/kg, po; type: ADME, organism-based; set-up: dose 30 mg/kg, route oral; settings: in vivo; procedure, shortened: as §1
[7] = Oral steady-state volume of distribution in BALB/c mouse at 30 mg/kg, po; type: ADME, organism-based; set-up: dose 30 mg/kg, route oral; settings: in vivo, read-out: Vss/F; procedure, shortened: as §1
[8] = Cmax in BALB/c mouse at 30 mg/kg, po; type: ADME, organism-based; set-up: dose 30 mg/kg, route oral; settings: in vivo; procedure, shortened: as §1
[9] = Tmax in BALB/c mouse at 30 mg/kg, po; type: ADME, organism-based; set-up: dose 30 mg/kg, route oral; settings: in vivo; procedure, shortened: as §1
[10] = AUC (0 to 24 hrs) in Wister-Lewis rat at 30 mg/kg, po; type: ADME, organism-based; set-up: time < 24 hr, dose 30 mg/kg, route oral; settings: plasma
Procedure, shortened: (§2)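 Fed female Wistar–Lewis rats (7–8 weeks old, n = 3) were given 30 mg/kg orally as a suspension in 0.5% (w/v) methyl cellulose. Blood samples (0.3 ml) were taken at 0.5, 1, 2, 4, 8 and 24 h. Plasma levels were measured by LC/MS/MS and analysed non-compartmentally.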

[11] = Mean residence time in Wister-Lewis rat at 30 mg/kg, po; type: ADME, organism-based; set-up: dose 30 mg/kg, route oral; settings: in vivo; procedure, shortened: as §2
[12] = Oral steady-state volume of distribution in Wister-Lewis rat at 30 mg/kg, po; type: ADME, organism-based; set-up: dose 30 mg/kg, route oral; settings: in vivo, read-out: Vss/F; procedure, shortened: as §2
[13] = Cmax in Wister-Lewis rat at 30 mg/kg, po; type: ADME, organism-based; set-up: dose 30 mg/kg, route oral; settings: in vivo; procedure, shortened: as §2
[14] = Tmax in Wister-Lewis rat at 30 mg/kg, po; type: ADME, organism-based; set-up: dose 30 mg/kg, route oral; settings: in vivo; procedure, shortened: as §2

Row | concentration at […] [1] [ng/mL] | logD [2] | Papp [3] [×10⁻⁶ cm/s] | SMILES | other results
1 | 440 | 2.6 | > 50 | O=C(NCCN1CCCC1)c1ccc(-c2cnc3ccc(NCC4CC4)nn23)cc1 | Papp at 1 h, 10 µM [4]: 2.3 ×10⁻⁶ cm/s
2 | 600 | 3.5 | > 50 | CCCCNc1ccc2ncc(-c3ccc(C(=O)NC[C@@H]4C[C@@H](F)CN4)c(F)c3)n2n1 | 
3 |  | 2.5 |  | CN(C)CCNC(=O)c1ccc(-c2cnc3ccc(NCC4CC4)nn23)cc1 | Papp at 1 h, 10 µM [4]: 2.1 ×10⁻⁶ cm/s
4 | 660 | 3.6 | > 50 | O=C(NC[C@@H]1C[C@@H](F)CN1)c1ccc(-c2cnc3ccc(NC4CCCC4)nn23)cc1F | 
5 | 540 | 3.1 | > 50 | CCCNc1ccc2ncc(-c3ccc(C(=O)NC[C@@H]4C[C@@H](F)CN4)c(F)c3)n2n1 | 
6 |  | 3.4 |  | CCCN(C[C@@H]1C[C@@H](F)CN1)C(=O)c1ccc(-c2cnc3ccc(NCC4CC4)nn23)cc1 | 
7 | 150 | 3 | 40 | CSCCCNc1ccc2ncc(-c3ccc(C(=O)NC[C@@H]4C[C@@H](F)CN4)c(F)c3)n2n1 | 

The next lines start with the molecule.

Row | SMILES | concentration at […] [1] [ng/mL] | logD [2] | Papp [3] [×10⁻⁶ cm/s] | other results
8 | O=C(NC[C@@H]1C[C@@H](F)CN1)c1ccc(-c2cnc3ccc(NCC4CC4)nn23)cc1F | 380 | 3.1 | > 50 | Papp at 1 h, 10 µM [4]: 4.2 ×10⁻⁶ cm/s; AUC(0-t) at 24 h [5]: 888 ng·h/mL; MRT [6]: 2.3 h; Vd/F [7]: 78 L/kg; Cmax [8]: 260 ng/mL; Tmax [9]: 1 h; AUC(0-t) at 24 h [10]: 23100 ng·h/mL; MRT [11]: 4.9 h; Vd/F [12]: 6.5 L/kg; Cmax [13]: 4100 ng/mL; Tmax [14]: 4 h
9 | O=C(NC[C@@H]1CCCN1)c1ccc(-c2cnc3ccc(NCC4CC4)nn23)cc1Cl |  | 2.2 | 14 | 
10 | CN(C)CCNC(=O)c1ccc(-c2cnc3ccc(NCC4CC4)nn23)nc1 |  | 2 | 14 | 
11 | CN(C)CCNC(=O)c1ccc(-c2cnc3ccc(NCC4CC4)nn23)cc1F | 110 | 2.7 | > 50 | Papp at 1 h, 10 µM [4]: 6.2 ×10⁻⁶ cm/s
12 | O=C(NCCN1CCCC1)c1ccc(-c2cnc3ccc(NCC4CC4)nn23)nc1 |  | 2 | 11 | 
13 | O=C(c1ccc(-c2cnc3ccc(NCC4CC4)nn23)cc1)N(Cc1ccc(Cl)cc1)C[C@@H]1C[C@@H](F)CN1 |  | 5 |  | 
14 | O=C(NC[C@@H]1CCCN1)c1ccc(-c2cnc3ccc(NCC4CC4)nn23)cc1F | 140 | 1.8 | 19 | 
15 | O=C(NC[C@@H]1C[C@@H](F)CN1)c1ccc(-c2cnc3ccc(NCCCCF)nn23)cc1F | 420 | 2.8 | > 50 | 
16 | CSCCNc1ccc2ncc(-c3ccc(C(=O)NC[C@@H]4C[C@@H](F)CN4)c(F)c3)n2n1 |  | 2.8 | > 50 | 
17 | O=C(NCCN1CCCC1)c1ccc(-c2cnc3ccc(NCC4CC4)nn23)cc1F | 290 | 2.8 | > 50 | Papp at 1 h, 10 µM [4]: 5.6 ×10⁻⁶ cm/s
18 | CCCCCNc1ccc2ncc(-c3ccc(C(=O)NC[C@@H]4C[C@@H](F)CN4)c(F)c3)n2n1 | 93 | 4 | > 50 | 
19 | O=C(NC[C@@H]1CCCN1)c1ccc(-c2cnc3ccc(NCC4CC4)nn23)cc1 |  | 1.8 | 0.84 | 
20 | O=C(NC[C@@H]1C[C@@H](F)CN1)c1ccc(-c2cnc3ccc(NCCCCCF)nn23)cc1F | 110 | 3.3 | 37 | 
21 | O=C(NC[C@@H]1C[C@@H](F)CN1)c1ccc(-c2cnc3ccc(NC4CCC4)nn23)cc1F | 1400 | 3.3 | > 50 | Papp at 1 h, 10 µM [4]: 7 ×10⁻⁶ cm/s; AUC(0-t) at 24 h [5]: 1860 ng·h/mL; MRT [6]: 2 h; Vd/F [7]: 32 L/kg; Cmax [8]: 750 ng/mL; Tmax [9]: 1 h; AUC(0-t) at 24 h [10]: 95300 ng·h/mL; MRT [11]: 5.1 h; Vd/F [12]: 1.7 L/kg; Cmax [13]: 16000 ng/mL; Tmax [14]: 2.8 h
22 | O=C(NC[C@@H]1C[C@@H](F)CN1)c1ccc(-c2cnc3ccc(NCCCF)nn23)cc1F | 480 | 2.5 | 33 | 
